Source: the M2OR odorant receptor database
Residue numbers refer to the chain shown, from its start.

Key:
Conditions in all cases: stereoisomer not certain
OR2A7 (Homo sapiens) = biological target: T1, OR2A7 (Homo sapiens) (UniProt Q96R45)
T1 sequence (whole entry): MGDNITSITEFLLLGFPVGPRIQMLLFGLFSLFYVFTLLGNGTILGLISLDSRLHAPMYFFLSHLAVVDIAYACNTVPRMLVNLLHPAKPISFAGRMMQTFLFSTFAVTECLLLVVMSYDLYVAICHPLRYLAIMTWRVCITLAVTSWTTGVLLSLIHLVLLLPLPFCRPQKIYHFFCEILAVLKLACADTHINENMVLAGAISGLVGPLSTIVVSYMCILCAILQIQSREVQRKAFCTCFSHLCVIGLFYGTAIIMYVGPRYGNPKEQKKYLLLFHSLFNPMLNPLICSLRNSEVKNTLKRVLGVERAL
Summary of the method: (§1)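 Assay methods differ from source to source, frequently being transient luciferase assays in mammalian cell lines. For each receptor–molecule pair, the label responsive (active) applies when the original authors judged the measured signal statistically different from baseline, and non-responsive (inactive) applies otherwise.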

OR2A1 T73A R74C S168C = system: T2, OR2A1 T73A R74C S168C
T2 sequence (whole entry): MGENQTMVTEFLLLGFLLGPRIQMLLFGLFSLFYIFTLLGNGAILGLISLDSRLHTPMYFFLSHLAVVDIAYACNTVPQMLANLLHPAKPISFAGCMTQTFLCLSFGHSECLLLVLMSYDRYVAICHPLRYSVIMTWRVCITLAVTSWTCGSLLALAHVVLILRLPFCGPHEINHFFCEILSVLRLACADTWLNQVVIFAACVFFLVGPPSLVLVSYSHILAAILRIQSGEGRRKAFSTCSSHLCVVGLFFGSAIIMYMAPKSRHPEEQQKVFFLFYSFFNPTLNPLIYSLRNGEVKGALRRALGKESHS
Summary of the method: as §1

OR2A12 (Homo sapiens) = biological target: T3, OR2A12 (Homo sapiens) (UniProt Q8NGT7)
T3 sequence (whole entry): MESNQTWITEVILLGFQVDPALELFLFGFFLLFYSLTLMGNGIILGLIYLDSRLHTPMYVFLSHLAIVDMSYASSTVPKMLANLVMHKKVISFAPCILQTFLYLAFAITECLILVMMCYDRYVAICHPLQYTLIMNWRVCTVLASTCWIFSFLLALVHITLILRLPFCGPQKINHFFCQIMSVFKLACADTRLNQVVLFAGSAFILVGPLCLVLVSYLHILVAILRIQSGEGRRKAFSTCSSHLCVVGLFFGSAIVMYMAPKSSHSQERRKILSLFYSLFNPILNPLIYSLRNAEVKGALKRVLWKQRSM
Summary of the method: as §1

OR2A14 (Homo sapiens) = biological target: T4, OR2A14 (Homo sapiens) (UniProt Q96R47)
T4 sequence (whole entry): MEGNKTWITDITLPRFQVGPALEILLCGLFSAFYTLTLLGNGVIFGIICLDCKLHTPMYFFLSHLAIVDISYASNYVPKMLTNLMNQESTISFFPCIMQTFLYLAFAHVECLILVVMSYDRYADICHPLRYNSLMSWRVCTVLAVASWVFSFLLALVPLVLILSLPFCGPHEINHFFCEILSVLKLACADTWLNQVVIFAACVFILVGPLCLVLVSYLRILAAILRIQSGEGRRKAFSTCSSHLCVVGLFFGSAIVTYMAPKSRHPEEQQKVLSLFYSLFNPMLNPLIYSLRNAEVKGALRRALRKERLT
Summary of the method: as §1

OR2A2 (Homo sapiens) = biological target: T5, OR2A2 (Homo sapiens) (UniProt Q6IF42)
T5 sequence (whole entry): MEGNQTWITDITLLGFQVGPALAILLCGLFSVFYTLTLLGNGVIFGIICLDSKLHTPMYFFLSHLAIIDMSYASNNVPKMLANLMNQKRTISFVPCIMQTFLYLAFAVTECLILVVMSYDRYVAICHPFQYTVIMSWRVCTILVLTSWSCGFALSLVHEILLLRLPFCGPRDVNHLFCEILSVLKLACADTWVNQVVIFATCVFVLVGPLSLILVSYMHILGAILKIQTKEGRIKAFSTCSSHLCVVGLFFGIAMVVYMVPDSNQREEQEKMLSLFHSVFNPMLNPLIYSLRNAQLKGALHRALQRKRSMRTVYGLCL
Summary of the method: as §1

OR2A25 (Homo sapiens) = biological target: T6, OR2A25 (Homo sapiens) (UniProt A4D2G3)
T6 sequence (whole entry): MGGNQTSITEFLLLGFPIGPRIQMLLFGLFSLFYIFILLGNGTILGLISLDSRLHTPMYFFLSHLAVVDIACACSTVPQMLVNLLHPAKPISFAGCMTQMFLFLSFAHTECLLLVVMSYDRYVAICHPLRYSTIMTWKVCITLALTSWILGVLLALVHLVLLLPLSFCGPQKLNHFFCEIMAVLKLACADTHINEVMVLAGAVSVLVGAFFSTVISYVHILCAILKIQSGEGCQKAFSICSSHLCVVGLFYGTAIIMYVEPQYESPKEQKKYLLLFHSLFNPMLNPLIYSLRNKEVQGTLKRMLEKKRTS
Summary of the method: as §1

OR2A2 = system: T7, OR2A2
T7 sequence (whole entry): T5 sequence (whole entry) with F280L
Summary of the method: as §1

OR2A4 (Homo sapiens) = biological target: T8, OR2A4 (Homo sapiens) (UniProt O95047)
T8 sequence (whole entry): T1 sequence (whole entry) with T9R, C238R, F250V
Summary of the method: as §1

OR2A5 (Homo sapiens) = biological target: T9, OR2A5 (Homo sapiens) (UniProt Q96R48)
T9 sequence (whole entry): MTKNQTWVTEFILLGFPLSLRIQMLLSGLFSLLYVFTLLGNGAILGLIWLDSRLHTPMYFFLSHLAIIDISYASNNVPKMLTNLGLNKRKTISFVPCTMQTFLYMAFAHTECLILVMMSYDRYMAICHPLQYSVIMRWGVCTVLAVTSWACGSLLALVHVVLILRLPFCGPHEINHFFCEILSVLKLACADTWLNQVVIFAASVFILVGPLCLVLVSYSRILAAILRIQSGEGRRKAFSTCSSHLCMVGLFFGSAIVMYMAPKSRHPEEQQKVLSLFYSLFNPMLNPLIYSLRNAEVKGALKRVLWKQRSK
Summary of the method: as §1

OR2A5 I126V A202S A255T = system: T10, OR2A5 I126V A202S A255T
T10 sequence (whole entry): T9 sequence (whole entry) with I126V, A202S, A255T
Summary of the method: as §1

OR2A7 = system: T11, OR2A7
T11 sequence (whole entry): T1 sequence (whole entry) with T9R
Summary of the method: as §1

OR2AE1 (Homo sapiens) = biological target: T12, OR2AE1 (Homo sapiens) (UniProt Q8NHA4)
T12 sequence (whole entry): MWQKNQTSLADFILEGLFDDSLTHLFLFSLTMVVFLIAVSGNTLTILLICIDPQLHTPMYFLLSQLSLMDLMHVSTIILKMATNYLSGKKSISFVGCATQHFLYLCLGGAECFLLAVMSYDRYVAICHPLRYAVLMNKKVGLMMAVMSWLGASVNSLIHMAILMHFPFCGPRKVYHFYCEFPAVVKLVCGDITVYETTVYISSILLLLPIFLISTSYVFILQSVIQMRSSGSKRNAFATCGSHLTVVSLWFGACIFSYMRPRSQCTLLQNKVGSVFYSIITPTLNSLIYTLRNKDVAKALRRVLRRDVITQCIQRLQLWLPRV
Summary of the method: as §1

OR2AG1 (Homo sapiens) = biological target: T13, OR2AG1 (Homo sapiens) (UniProt Q9H205)
T13 sequence (whole entry): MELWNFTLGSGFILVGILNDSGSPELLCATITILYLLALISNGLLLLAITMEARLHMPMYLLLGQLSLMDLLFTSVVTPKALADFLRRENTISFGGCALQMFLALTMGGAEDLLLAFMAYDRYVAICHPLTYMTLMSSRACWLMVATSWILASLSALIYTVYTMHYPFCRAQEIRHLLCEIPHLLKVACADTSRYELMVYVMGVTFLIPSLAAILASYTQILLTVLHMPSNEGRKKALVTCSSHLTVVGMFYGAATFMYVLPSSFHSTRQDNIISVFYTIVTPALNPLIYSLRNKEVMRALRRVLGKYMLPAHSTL
Summary of the method: as §1

OR2AG2 (Homo sapiens) = biological target: T14, OR2AG2 (Homo sapiens) (UniProt A6NM03)
T14 sequence (whole entry): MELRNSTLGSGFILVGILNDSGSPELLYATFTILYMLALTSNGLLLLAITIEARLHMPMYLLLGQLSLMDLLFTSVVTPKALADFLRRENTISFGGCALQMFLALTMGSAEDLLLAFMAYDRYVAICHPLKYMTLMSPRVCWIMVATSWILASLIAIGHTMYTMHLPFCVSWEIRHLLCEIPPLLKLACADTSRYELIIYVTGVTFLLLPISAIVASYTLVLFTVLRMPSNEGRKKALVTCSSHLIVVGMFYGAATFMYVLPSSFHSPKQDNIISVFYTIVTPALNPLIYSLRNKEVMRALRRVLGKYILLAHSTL
Summary of the method: as §1

OR2AK2 (Homo sapiens) = biological target: T15, OR2AK2 (Homo sapiens) (UniProt Q8NG84)
T15 sequence (whole entry): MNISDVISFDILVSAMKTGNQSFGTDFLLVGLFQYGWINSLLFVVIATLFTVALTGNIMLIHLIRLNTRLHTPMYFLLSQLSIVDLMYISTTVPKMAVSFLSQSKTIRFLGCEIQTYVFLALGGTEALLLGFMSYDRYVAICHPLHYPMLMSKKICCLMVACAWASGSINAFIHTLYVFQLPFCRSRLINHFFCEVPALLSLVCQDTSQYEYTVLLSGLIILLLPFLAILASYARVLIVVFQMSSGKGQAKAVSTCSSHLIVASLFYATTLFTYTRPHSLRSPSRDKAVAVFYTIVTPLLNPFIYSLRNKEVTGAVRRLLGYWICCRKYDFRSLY
Summary of the method: as §1

OR2AP1 (Homo sapiens) = biological target: T16, OR2AP1 (Homo sapiens) (UniProt Q8NGE2)
T16 sequence (whole entry): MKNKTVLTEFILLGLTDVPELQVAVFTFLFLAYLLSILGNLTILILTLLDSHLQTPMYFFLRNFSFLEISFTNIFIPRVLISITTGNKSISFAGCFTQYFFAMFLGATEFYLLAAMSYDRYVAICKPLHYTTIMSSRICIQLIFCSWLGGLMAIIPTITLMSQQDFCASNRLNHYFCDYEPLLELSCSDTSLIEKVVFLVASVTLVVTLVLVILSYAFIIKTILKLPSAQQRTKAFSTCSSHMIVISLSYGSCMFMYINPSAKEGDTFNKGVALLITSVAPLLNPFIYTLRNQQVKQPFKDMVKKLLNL
Summary of the method: as §1

OR2AT4 (Homo sapiens) = biological target: T17, OR2AT4 (Homo sapiens) (UniProt A6NND4)
T17 sequence (whole entry): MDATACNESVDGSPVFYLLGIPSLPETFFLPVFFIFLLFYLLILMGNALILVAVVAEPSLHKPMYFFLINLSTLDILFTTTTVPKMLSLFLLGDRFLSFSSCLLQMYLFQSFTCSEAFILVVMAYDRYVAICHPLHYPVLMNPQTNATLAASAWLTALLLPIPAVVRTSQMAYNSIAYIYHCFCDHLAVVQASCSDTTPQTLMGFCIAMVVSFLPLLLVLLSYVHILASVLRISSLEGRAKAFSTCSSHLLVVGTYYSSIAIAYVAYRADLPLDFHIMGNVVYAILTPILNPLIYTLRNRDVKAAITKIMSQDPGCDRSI
Summary of the method: as §1

OR2B11 (Homo sapiens) = biological target: T18, OR2B11 (Homo sapiens) (UniProt Q5JQS5)
T18 sequence (whole entry): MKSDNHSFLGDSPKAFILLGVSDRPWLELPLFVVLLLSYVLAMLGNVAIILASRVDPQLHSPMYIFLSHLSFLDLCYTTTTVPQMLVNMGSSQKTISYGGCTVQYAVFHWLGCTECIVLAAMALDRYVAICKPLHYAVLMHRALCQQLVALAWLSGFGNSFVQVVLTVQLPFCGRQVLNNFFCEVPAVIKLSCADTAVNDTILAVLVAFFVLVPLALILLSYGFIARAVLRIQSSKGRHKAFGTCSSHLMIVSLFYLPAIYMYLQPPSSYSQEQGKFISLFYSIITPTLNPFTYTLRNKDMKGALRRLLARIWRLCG
Summary of the method: as §1

OR2B2 (Homo sapiens) = biological target: T19, OR2B2 (Homo sapiens) (UniProt Q9GZK3)
T19 sequence (whole entry): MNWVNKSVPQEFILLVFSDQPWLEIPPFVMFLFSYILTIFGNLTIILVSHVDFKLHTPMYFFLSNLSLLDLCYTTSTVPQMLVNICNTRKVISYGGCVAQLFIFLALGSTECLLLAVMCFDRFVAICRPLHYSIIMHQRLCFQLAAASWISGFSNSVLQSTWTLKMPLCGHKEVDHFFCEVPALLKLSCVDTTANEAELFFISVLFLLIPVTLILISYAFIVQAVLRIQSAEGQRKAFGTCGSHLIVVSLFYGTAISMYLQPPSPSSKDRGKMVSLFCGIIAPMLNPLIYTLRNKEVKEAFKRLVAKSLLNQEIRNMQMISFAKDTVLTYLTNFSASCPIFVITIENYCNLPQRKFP
Summary of the method: as §1

OR2AJ1 (Homo sapiens) = biological target: T20, OR2AJ1 (Homo sapiens) (UniProt Q8NGZ0)
T20 sequence (whole entry): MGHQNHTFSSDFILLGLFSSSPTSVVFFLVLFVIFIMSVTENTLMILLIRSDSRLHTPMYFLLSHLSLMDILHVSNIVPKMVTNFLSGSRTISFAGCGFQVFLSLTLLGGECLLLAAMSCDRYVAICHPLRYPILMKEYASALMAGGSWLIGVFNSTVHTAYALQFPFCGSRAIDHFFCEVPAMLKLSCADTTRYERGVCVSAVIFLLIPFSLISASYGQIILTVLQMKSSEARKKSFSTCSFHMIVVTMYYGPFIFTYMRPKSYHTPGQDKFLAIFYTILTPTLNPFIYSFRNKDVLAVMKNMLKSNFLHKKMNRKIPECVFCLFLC
Summary of the method: as §1

Measured: odorant receptor agonist call

CC(C)=CCCC(C)=CCCC(C)=CCO
inactive: OR2A7 (Homo sapiens)

CC1=C(O)C(=O)OC1C (configuration not stated)
not listed: OR2AJ1 (Homo sapiens)
inactive: all other assays above

COc1ccc2[nH]cc(CCNC(C)=O)c2c1
inactive: OR2A7 (Homo sapiens)

CCCCCCC=CCCC=O
inactive: all assays above

CCCCCCCCCCCCO
inactive: OR2A7 (Homo sapiens)

CCCCCC(=O)C(C)C(C)=O (configuration not stated)
not listed: OR2A1 T73A R74C S168C | OR2A2 | OR2A5 I126V A202S A255T | OR2A7
inactive: all other assays above

CCC1OC(=O)C(O)=C1C (configuration not stated)
not listed: OR2AJ1 (Homo sapiens)
inactive: all other assays above
